{"source": "ChEMBL document CHEMBL1155030", "about": "“Design of novel cyclic altered peptide ligands of myelin basic protein MBP83-99 that modulate immune responses in SJL/J mice” (J Med Chem, 2008)", "key": {"[1]": {"experiment": "Induction of IL4 production in SJL/J mouse spleen cells assessed as spot forming unit per 0.5 million cells by ELISpot analysis", "format": "functional", "how_it_was_run": "(§1)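 Female SJL/J mice immunized with peptide in CFA or with peptide conjugated to reduced mannan (50 µg intradermal, days 0 and 14). Spleens taken at day 28. 5 × 10^5 cells/well were incubated 24 h at 37 °C with 10 µg/mL recall peptide on anti-IL-4-coated plates, then developed with biotin anti-IL-4, streptavidin-ALP and a colorimetric substrate. Triplicate wells. Reported as SFU/0.5 million cells minus cells-alone background.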"}, "spleen": {"system": "spleen", "experiment": "Increase in MBP83-99 peptide-induced IL4 production in SJL/J mouse spleen cells assessed per 0.5 million cells after 24 hrs by ELISpot analysis", "format": "functional, cell-based", "how_it_was_run": "as §1"}, "[2]": {"experiment": "Effect on MBP83-99 peptide-induced SJL/J mouse spleen cells proliferation assessed as [3H]thymidine incorporation after 6 days", "format": "tissue-based", "conditions": "144 h", "how_it_was_run": "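Spleen cells taken 28 days after immunization of female 6-8 week SJL/J mice with native MBP83-99 in CFA. 1 × 10^5 cells/well were cultured 1-6 days at 37 °C with recall peptide (10 µg/ml); cells alone served as background. 1 µCi [3H]thymidine was added per well, 6 h before harvest, one plate per day. Reported as mean cpm of triplicate wells, three mice per group.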"}}, "note": "Calls of active or inactive are those of the source. The calls are words filed in the database; no cut-off is given here. Where a SMILES comes first, the peptide text is derived from it."}
{"compound": "H-ENPVVHFFANIVTPRTP-OH", "values": [{"measurement": "Activity", "setting": "[1]", "value": 600}, {"measurement": "Activity", "setting": "spleen", "value": "inactive"}]}
{"compound": "CC[C@H](C)[C@@H]1NC(=O)[C@H](CC(N)=O)NC(=O)[C@H](C)NC(=O)[C@H](Cc2ccccc2)NC(=O)[C@H](Cc2ccccc2)NC(=O)[C@H](Cc2cnc[nH]2)NC(=O)[C@H](C(C)C)NC(=O)[C@H](C(C)C)NC(=O)[C@@H]2CCCN2C(=O)[C@H](CC(N)=O)NC(=O)[C@H](CCC(=O)O)NC(=O)[C@@H]2CCCN2C(=O)[C@H]([C@@H](C)O)NC(=O)[C@H](CCCNC(=N)N)NC(=O)[C@@H]2CCCN2C(=O)[C@H]([C@@H](C)O)NC(=O)[C@H](C(C)C)NC1=O", "note": "(cyclo(ANIVTPRTPENPVVHFF))", "values": [{"measurement": "Activity", "setting": "[1]", "value": 70}]}
{"compound": "CC[C@H](C)[C@H](NC(=O)[C@H](CC(N)=O)NC(=O)[C@H](CCCCN)NC(=O)[C@H](Cc1ccccc1)NC(=O)[C@H](Cc1ccccc1)NC(=O)[C@H](Cc1cnc[nH]1)NC(=O)[C@@H](NC(=O)[C@@H](NC(=O)[C@@H]1CCCN1C(=O)[C@H](CC(N)=O)NC(=O)[C@@H](N)CCC(=O)O)C(C)C)C(C)C)C(=O)N[C@H](C(=O)N[C@H](C(=O)N1CCC[C@H]1C(=O)N[C@@H](CCCNC(=N)N)C(=O)N[C@H](C(=O)N1CCC[C@H]1C(=O)O)[C@@H](C)O)[C@@H](C)O)C(C)C", "values": [{"measurement": "Activity", "setting": "spleen", "value": "inactive"}]}
{"compound": "CC[C@H](C)[C@H](NC(=O)[C@H](CC(N)=O)NC(=O)[C@H](CCCCN)NC(=O)[C@H](Cc1ccccc1)NC(=O)[C@H](Cc1ccccc1)NC(=O)[C@H](Cc1c[nH]cn1)NC(=O)[C@@H](NC(=O)[C@@H](NC(=O)[C@@H]1CCCN1C(=O)[C@H](CC(N)=O)NC(=O)[C@@H](N)CCC(=O)O)C(C)C)C(C)C)C(=O)N[C@H](C(=O)N[C@H](C(=O)N1CCC[C@H]1C(=O)N[C@@H](CCCNC(=N)N)C(=O)N[C@H](C(=O)N1CCC[C@H]1C(=O)O)[C@@H](C)O)[C@@H](C)O)C(C)C", "values": [{"measurement": "Activity", "setting": "[2]", "value": "Active"}]}
